Results from PubChem BioAssay.
Calls of active or inactive are those of the source.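 Rule for the calls, unless noted: active = fluorescence slope after compound addition differing from the mean of all screened samples at 99.7% confidence, in either direction; inactive = the rest.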

Tests used:
[1] = inhibitors of TNFa-induced NFkB p65 translocation, primary screen, imaging, HUVEC, MLSMR starter and 10KST1 sets (AID 438;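 active = inhibition above 20% together with a positive visual image hit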;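 note: compound added about 3h40 before a 20 min TNFalpha stimulation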;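 for inhibition: signal is the nuclear over cytoplasmic p65 intensity ratio per well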); conditions: HUVEC TNFa-induced p65 nuclear translocation; cell count: measured here: nuclei count (cytotoxicity indicator), at 2.08 µM; inhibition: at 2 µM, stronger effect = higher value, 0% TNFa-plus-vehicle, 100% no-TNFa wells
[2] = reduction of polyQ htt aggregates in cells – imaging, exon1htt(103Q)mCFP cells, high-content imaging, primary screen (AID 483;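 active = visual image review flags a hit and inhibition of aggregation exceeds 20%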;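 note: compound exposure lasted 3 days before fixation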;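 for nuclei count: percent of the per-plate median nuclei count of sample wells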); conditions: exon1htt(103Q)mCFP cell line, aggregate imaging, at 2 µM; inhibition of aggregation: stronger effect = higher value; nuclei count: measured here: cell count, toxicity
[3] = endothelial E-selectin expression blockers – imaging, HUVEC, immunofluorescence, MLSMR starter and 10KST1 sets, primary screen (AID 487;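 active = visually confirmed hit in the image check and inhibition above 20%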;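 for inhibition: signal is fraction of cell area covered by stained E-selectin grains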;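 for nuclei count: 100% = median nuclei count of all wells on the same plate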); conditions: HUVEC TNFalpha-induced E-selectin immunofluorescence imaging, at 2 µM; inhibition: stronger effect = higher value; nuclei count: measured here: cell number, toxicity
[4] = target: Voltage-gated potassium channel subunit beta-2 (Rattus norvegicus) (UniProt P62483); assay: inhibitors of rat Kvbeta2 reductase activity – biochemical, NADPH fluorescence, primary screen (AID 622;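 active = fluorescence slope higher than the sample average by over 3 SD, cut at about -0.22 in these data, passing the limit was not always enough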;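 note: slope of raw intensity against log time taken from 70 to 1610 s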); conditions: recombinant KvBeta, 4-cyanobenzaldehyde reduction, at 10 µM, stronger effect = higher value
[5] = target: Voltage-gated potassium channel subunit beta-2 (Rattus norvegicus) (UniProt P62483); assay: enhancers of rat Kvbeta2 NADPH turnover – biochemical, NADPH fluorescence, primary screen (AID 623;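 active = NADPH fluorescence slope more negative than the mean of all samples by about 3 SD, 99.7% confidence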;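 note: fluorescence intensity change per second fitted from 20 to 320 s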); conditions: Recombinant KvBeta, NADPH fluorescence decrease slope, 10 min; at 10 µM; stronger effect = lower value
[6] = target: Alpha-2C adrenergic receptor (Homo sapiens) (UniProt P18825); assay: compounds altering alpha2C-coupled GIRK flux – cell-based, HEK293 alpha2C/GIRK1/2, thallium flux, primary screen (AID 624); conditions: thallium flux BTC fluorescence, at 10 µM, actives lie on both sides;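 note: slope of fluorescence ratio to pre-addition baseline per second over 15 to 24 s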
[7] = inhibitors of larval lipid processing in zebrafish, primary screen, whole organism, PED6 fluorescence, gall bladder and intestine (AID 686;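 active = a full or partial loss of lipid-probe fluorescence in the fish gall bladder, intestine or both, judged by eye; inactive = no fluorescence loss, or compound toxic to the fish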;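 note: larvae 5 to 7 days old with five fish per well; signal comes from phospholipase A2 cleavage of quenched PED6 carried via bile; overnight exposure to compound and PED6 before scoring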); conditions: Zebrafish larvae PED6 lipid processing, fluorescence scoring; screened at 20 µM (by protocol)
Method in brief: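 system = live zebrafish larvae aged 5-7 days, whole organism | probe or stimulus = ingested quenched lipid PED6 at 100 nM | doses = 20 µM single dose | timing = overnight exposure | detection = fluorescence microscopy with visual scoring of gall bladder and intestine | read-out = visual per-well fluorescence inhibition score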

[8] = blockers of RIG-like receptor reporter activation – cell-based, Sendai virus stimulus, luciferase, 10K MLSCN set, TLR/RLR signaling modifier project, primary screen (AID 602276;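 active = inhibition at or above 50% at 10 µM; inactive = inhibition below 50%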;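 note: firefly luciferase from ISG56 promoter only with Renilla not read in this screen; 0% = Sendai virus plus DMSO and 100% = medium plus DMSO without virus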); conditions: HEK293 RL24 IRF3 luciferase reporter, at 10 µM, stronger effect = higher value
[9] = TLR3 IRF3 reporter activation blockers – cell-based, poly I:C stimulus, luciferase, 10K MLSCN set, primary screen (AID 602277;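 active = inhibition of the reporter signal at or above 50%; inactive = inhibition below 50%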); conditions: HEK293-TLR3 RL24 IRF3 luciferase reporter, at 10 µM, stronger effect = higher value

Chain of Voltage-gated potassium channel subunit beta-2 (Rattus norvegicus) (P62483 whole entry, looked up): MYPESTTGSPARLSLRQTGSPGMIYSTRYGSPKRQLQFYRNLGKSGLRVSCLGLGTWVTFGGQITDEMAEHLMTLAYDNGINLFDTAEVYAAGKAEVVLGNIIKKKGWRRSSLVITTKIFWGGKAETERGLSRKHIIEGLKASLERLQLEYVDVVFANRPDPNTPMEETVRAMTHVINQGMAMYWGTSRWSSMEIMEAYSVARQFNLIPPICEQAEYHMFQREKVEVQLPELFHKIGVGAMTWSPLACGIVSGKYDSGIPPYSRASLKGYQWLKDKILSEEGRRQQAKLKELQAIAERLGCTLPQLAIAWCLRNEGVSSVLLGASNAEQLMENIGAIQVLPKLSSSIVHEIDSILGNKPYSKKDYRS
Chain of Alpha-2C adrenergic receptor (Homo sapiens) (P18825 whole entry, looked up): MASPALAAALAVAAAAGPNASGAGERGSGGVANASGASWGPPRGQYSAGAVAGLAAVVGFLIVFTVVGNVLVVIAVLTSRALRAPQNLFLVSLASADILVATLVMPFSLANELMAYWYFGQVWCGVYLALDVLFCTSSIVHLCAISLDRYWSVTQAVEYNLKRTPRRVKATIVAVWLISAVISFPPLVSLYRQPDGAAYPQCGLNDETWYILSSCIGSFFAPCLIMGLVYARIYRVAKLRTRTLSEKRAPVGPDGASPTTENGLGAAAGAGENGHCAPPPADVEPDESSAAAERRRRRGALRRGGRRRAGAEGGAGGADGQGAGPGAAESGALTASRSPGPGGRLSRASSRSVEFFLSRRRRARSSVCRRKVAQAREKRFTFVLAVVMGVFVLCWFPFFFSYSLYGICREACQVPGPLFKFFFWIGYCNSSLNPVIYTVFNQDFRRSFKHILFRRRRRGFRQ

SMILES | cell count [1] | inhibition [1] | inhibition of aggregation [2] | nuclei count [2] [%] | inhibition [3] | nuclei count [3] [%] | fluorescence slope [4] | NADPH fluorescence slope [5] | slope [6] | outcome [7] | inhibition [8] | inhibition [9]
Cc1ccc(-c2nn(-c3ccccc3)cc2/C=C(\C#N)c2cccc(C#N)c2)o1 | 264 | -9.3% (inactive) | -10% (inactive) | 97.5 | 3.9% (inactive) | 84.1 | -0.273 (inactive) | -2.6e-05 (inactive) | 0.0087 (active) | inactive | 13.8% (inactive) | 5.01% (inactive)
CN(C)C(=O)COc1ccc2cc(-c3ccccc3)c(=O)oc2c1 | 300 | -4% (inactive) | 14.5% (inactive) | 89.5 | -75.1% (inactive) | 146 | -0.00785 (inactive) | 0 (inactive) | 0.0053 (inactive) | inactive | -24.2% (inactive) | 98.1% (active)
CN1C(=O)c2oc3ccccc3c(=O)c2C1c1ccccn1 (stereo not given) | 404 | 5.4% (inactive) | -16.4% (inactive) | 106 | -28.5% (inactive) | 87.5 | -0.437 (inactive) | -4.2e-05 (inactive) | 0.00452 (inactive) | inactive | 18% (inactive) | 12% (inactive)
Cc1nonc1NC(=O)c1ccccc1Br | 620 | 9.6% (inactive) | 28.1% (inactive) | 96.4 | 52.4% (inactive) | 60 | -0.346 (inactive) | -5.8e-05 (inactive) | 0.00524 (inactive) | inactive | 12% (inactive) | 22.4% (inactive)
O=S1(=O)CCN2C(=N1)SC1=C2CCN(Cc2ccccc2)C1 | 514 | -3% (inactive) | -3.2% (inactive) | 91.4 | -42.3% (inactive) | 144 | -0.434 (inactive) | -1e-05 (inactive) | 0.00453 (inactive) | inactive | 17% (inactive) | 13.7% (inactive)
Clc1ccc(OCc2nnc(SCCN3CCCCC3)n2Cc2ccco2)cc1 | 587 | -2.7% (inactive) | 6% (inactive) | 98.8 | 45.2% (inactive) | 88.3 | -0.28 (inactive) | -1.2e-05 (inactive) | 0.00483 (inactive) | active; no signal in gallbladder and intestine | 8.16% (inactive) | 13.8% (inactive)
COc1ccc(Cl)cc1N1CCN(CCNC(=O)Nc2ccccc2C)CC1 | 353 | 0.6% (inactive) | -3.4% (inactive) | 108 | -3.8% (inactive) | 111 | -0.452 (inactive) | -1.3e-05 (inactive) | 0.00435 (inactive) | inactive | 21.9% (inactive) | 8.13% (inactive)
CCCCc1c(O)nc(SCC(=O)Nc2ccc3c(c2)CCC3)[nH]c1=O | 569 | -18.3% (inactive) | -3% (inactive) | 75.8 | -5.9% (inactive) | 87.2 | -0.368 (inactive) | -6.1e-05 (inactive) | 0.00495 (inactive) | inactive | 10.6% (inactive) | 7.8% (inactive)
COCCCN1C(=O)C(=O)/C(=C(/O)c2ccc(OC)cc2)C1c1ccc(O)c(OC)c1 (stereo not given) | 499 | -14.9% (inactive) | -10% (inactive) | 101 | 25.3% (inactive) | 98.6 | -0.39 (inactive) | -2.6e-05 (inactive) | 0.00521 (inactive) | inactive | 4.25% (inactive) | -6.14% (inactive)
Cc1ccc2cc(C(c3nnnn3C3CCCC3)N3CCN(c4ccc(F)cc4)CC3)c(=O)[nH]c2c1 (stereo not given) | 586 | 7.2% (inactive) | -4.3% (inactive) | 99.8 | -31.9% (inactive) | 130 | -0.372 (inactive) | -4.7e-05 (inactive) | 0.00624 (inactive) | inactive; toxic | 23.2% (inactive) | 34.2% (inactive)
CCCCCCC(c1c(C)n(C)n(-c2ccccc2)c1=O)c1c(C)n(C)n(-c2ccccc2)c1=O | 272 | -12.6% (inactive) | 21% (inactive) | 59.4 | -39.4% (inactive) | 102 | -0.407 (inactive) | -5e-05 (inactive) | 0.00514 (inactive) | inactive | 7.89% (inactive) | 7.24% (inactive)
O=C(Cc1cccs1)N(c1ccccc1)C1C=CS(=O)(=O)C1 (stereo not given) | 294 | 4.2% (inactive) | -21.3% (inactive) | 110 | 8.4% (inactive) | 88.2 | -0.376 (inactive) | -5.4e-05 (inactive) | 0.0046 (inactive) | inactive | 10.7% (inactive) | 15.6% (inactive)
Cc1cc(C)n(C(C)n2nc(C)cc2C)n1 | 367 | 4.3% (inactive) | -9.9% (inactive) | 110 | -37% (inactive) | 68 | -0.364 (inactive) | -6.5e-05 (inactive) | 0.00585 (inactive) | inactive | 11.8% (inactive) | 12.7% (inactive)
CCOC(=O)c1ccccc1NC1CC(=O)N(c2ccccc2C)C1=O (stereo not given) | 242 | 6.7% (inactive) | 12.6% (inactive) | 97.9 | 8.6% (inactive) | 94.8 | -0.262 (inactive) | 9.8e-06 (inactive) | 0.00569 (inactive) | inactive | -4.41% (inactive) | -8.61% (inactive)
Cn1nc(C(C)(C)C)cc1C(=O)NCc1ccc(N2CCCC2=O)cc1 | 651 | -10.6% (inactive) | -12.4% (inactive) | 70.7 | -11.3% (inactive) | 107 | -0.456 (inactive) | -9.7e-05 (inactive) | 0.00425 (inactive) | inactive; toxic | 9.24% (inactive) | -37.1% (inactive)
CCC(c1nnc(SCC(=O)Nc2ccc(C(=O)Nc3ccccc3OC)cc2)o1)N(C)C (stereo not given) | 464 | 2.9% (inactive) | -11.7% (inactive) | 102 | -70.6% (inactive) | 90.3 | -0.442 (inactive) | -7.1e-06 (inactive) | 0.00416 (inactive) | inactive | -5.51% (inactive) | 98.3% (active)
CCOC(=O)c1c(N)c(C#N)nn1-c1ccccc1C(=O)OC | 516 | -3.6% (inactive) | 30.5% (inactive) | 81 | -41.6% (inactive) | 101 | -0.364 (inactive) | -4.6e-05 (inactive) | 0.00521 (inactive) | inactive | 9.81% (inactive) | 20.2% (inactive)
O=C(CN(c1ccc(F)cc1)S(=O)(=O)c1ccc2c(c1)OCCO2)Nc1cccnc1 | 757 | 1.6% (inactive) | 7% (inactive) | 93.5 | -19.1% (inactive) | 111 | -0.453 (inactive) | -4.5e-05 (inactive) | 0.00513 (inactive) | inactive | 7.14% (inactive) | 18.5% (inactive)
Cc1ccc(OCC2Cn3c(nc4c3c(=O)n(C)c(=O)n4C)O2)cc1 (stereo not given) | 423 | 1.8% (inactive) | 22.4% (inactive) | 104 | -13.1% (inactive) | 120 | -0.406 (inactive) | -2.7e-05 (inactive) | 0.00486 (inactive) | inactive | 17.1% (inactive) | 11.7% (inactive)
Cc1cc(-c2ccccc2)nc(SCc2ccc(C(=O)O)o2)n1 | 398 | -1.3% (inactive) | 0.6% (inactive) | 86.2 | -106% (inactive) | 105 | -0.373 (inactive) | -6.9e-05 (inactive) | 0.00508 (inactive) | inactive | 7.19% (inactive) | 8.59% (inactive)
